We go through 15 compounds from ChEMBL document CHEMBL3244264, “Anticandidal activity of 5-fluorocytosine-peptide conjugates” (J Med Chem, 1979).

Data set [1] relates to Saccharomyces cerevisiae. Briefly: Antiyeast activity against Saccharomyces cerevisiae 9763 assessed as total inhibition of fungal growth after 24 to 48 hrs by microdilution-colorimetric method. Format: functional. Put shortly:
(§1)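 Microdilution in yeast nitrogen base (0.67%) with 3% dextrose and 0.004% bromothymol blue, pH 7.2, filter-sterilized; twofold serial dilutions 1.28 mg/mL to 0.04 μg/mL. Overnight culture resuspended to about 2×10^6 cells/mL, 50-μL drop per well; organism-free and drug-free control wells. 48 h at 37 °C, read at 24 and 48 h. MIC is the lowest concentration with no blue-to-yellow/light green change; values normalized to molar equivalents of 5-FC.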
Background: Dilution methods test growth across graded concentrations, often in twofold steps.

The subject of data set [2] is Candida albicans. Briefly: Antiyeast activity against Candida albicans clinical isolate 1-V assessed as total inhibition of fungal growth after 24 to 48 hrs by microdilution-colorimetric method. Format: functional. Put shortly: as §1
The test system of data set [3] is Candida albicans. Briefly: Antiyeast activity against Candida albicans WD 18-4 assessed as total inhibition of fungal growth after 24 to 48 hrs by microdilution-colorimetric method. It counts as functional. Put shortly: as §1
Data set [4] concerns Pichia kudriavzevii. Briefly: Antiyeast activity against Candida krusei 1-T assessed as total inhibition of fungal growth after 24 to 48 hrs by microdilution-colorimetric method. Format: functional. Put shortly: as §1
The nature of data set [5]: Chemical stability of the compound in solutions of organism-free yeast nitrogen base assessed as half life at 50 uM at 37 degC by UV absorbance analysis. It counts as physicochemical. The settings on record: organism-free yeast nitrogen base solution. Put shortly: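 Organism-free yeast nitrogen base (0.67%) with 3% dextrose, pH 7.2 (KOH), held at 37 °C in thermostatted cells. Compound in Me2SO added to a final concentration of ca. 5×10^-5 M. Hydrolysis followed as the fall in absorbance at 305 nm over time, first-order fit. Slower compounds (t1/2 > 5 h) were incubated separately and aliquots read at intervals.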

Values after ≈ are worked out from the molar mass of the structure shown. Starred links: 1 amine or outer side, 2 acyl side, 3 side chain; linkers in the order of their positions; H or OH if unused. Residues, ends and D or L forms follow the SMILES beside them. *: point of attachment. Suc = O=C(CCC(=O)[*:2])[*:1]; OBn = c1ccc(CO*)cc1

Turning to `CC(C)C[C@H](NC(=O)[C@H](C)NC(=O)CCC(=O)Nc1nc(=O)[nH]cc1F)C(=O)OCc1ccccc1`, the minimal inhibitory concentration (MIC) (usually the lowest concentration that inhibits growth of the organism) was 0.31 µg/mL (≈ 0.616 µM) in data set [1], 0.62 µg/mL (≈ 1.23 µM) in data set [2], 5 µg/mL (≈ 9.93 µM) in data set [3] and 20 µg/mL (≈ 39.7 µM) in data set [4]. Moreover, the half-life (usually the time in which the quantity being followed falls by half) at 50 µM in data set [5] is 1.1 h.
With `CC(C)C[C@H](NC(=O)CCC(=O)Nc1nc(=O)[nH]cc1F)C(=O)N[C@@H](CC(C)C)C(=O)OCc1ccccc1`, the MIC in data set [1] turned out to be 0.31 µg/mL (≈ 0.568 µM); in data set [2], 0.62 µg/mL (≈ 1.14 µM); in data set [3], 2.5 µg/mL (≈ 4.58 µM); in data set [4], 20 µg/mL (≈ 36.7 µM).
`O=C(CCC(=O)Nc1nc(=O)[nH]cc1F)NCC(=O)NCC(=O)OCc1ccccc1`: the MIC in data set [1] came to 0.62 µg/mL (≈ 1.43 µM); in data set [2], 0.62 µg/mL (≈ 1.43 µM); in data set [3] it was 5 µg/mL (≈ 11.5 µM); in data set [4], 20 µg/mL (≈ 46.1 µM). In data set [5], the half-life at 50 µM is 0.3 h.
Regarding `CC(C)C[C@H](NC(=O)[C@H](C)NC(=O)CCC(=O)Nc1nc(=O)[nH]cc1F)C(=O)O`, the MIC in data set [1] is 0.31 µg/mL (≈ 0.75 µM); in data set [2], 0.31 µg/mL (≈ 0.75 µM); in data set [3] it was 5 µg/mL (≈ 12.1 µM); in data set [4], 10 µg/mL (≈ 24.2 µM). The half-life at 50 µM in data set [5] was 1.7 h.
`CC(C)C[C@H](NC(=O)[C@H](CC(C)C)NC(=O)CCC(=O)Nc1nc(=O)[nH]cc1F)C(=O)O`: the MIC in data set [1] was 0.31 µg/mL (≈ 0.681 µM); in data set [2], 0.31 µg/mL (≈ 0.681 µM); in data set [3] it was 5 µg/mL (≈ 11 µM); in data set [4] it was 10 µg/mL (≈ 22 µM). Besides, the half-life at 50 µM in data set [5] is 2.9 h.
With `CC(C)C[C@H](NC(=O)CCC(=O)O)C(=O)N[C@@H](CC(C)C)C(=O)OCc1ccccc1`, the minimum inhibitory concentration (MIC) in data set [1] is 80 µg/mL (≈ 184 µM); in data set [2], 80 µg/mL (≈ 184 µM); in data set [3], more than 20 µg/mL; in data set [4] it was 320 µg/mL (≈ 736 µM).
With `CC(=O)Nc1nc(O)ncc1F`, the MIC came out at 0.31 µg/mL (≈ 1.81 µM) in data set [1], 2.5 µg/mL (≈ 14.6 µM) in data set [2], 5 µg/mL (≈ 29.2 µM) in data set [3] and 40 µg/mL (≈ 234 µM) in data set [4]. Also, in data set [5], the half-life at 50 µM is 17.6 h.
Consider `CC(C)(C)OC(=O)N[C@@H](CCC(=O)Nc1nc(=O)[nH]cc1F)C(=O)OCc1ccccc1`, for which the minimum inhibitory concentration (MIC) stood at 1.25 µg/mL (≈ 2.79 µM) in data set [1], 2.5 µg/mL (≈ 5.57 µM) in data set [2], 2.5 µg/mL (≈ 5.57 µM) in data set [3] and 20 µg/mL (≈ 44.6 µM) in data set [4]. Also, in data set [5], the half-life at 50 µM was 10 h.
In the case of `C[C@H](NC(=O)OC(C)(C)C)C(=O)NCC(=O)Nc1nc(=O)[nH]cc1F`, the MIC in data set [1] stood at 0.62 µg/mL (≈ 1.74 µM); in data set [2], 0.62 µg/mL (≈ 1.74 µM); in data set [3], 1.25 µg/mL (≈ 3.5 µM); in data set [4] it was 20 µg/mL (≈ 56 µM). The half-life at 50 µM in data set [5] is 2.3 h.
Consider `O=C(CNC(=O)OCc1ccccc1)Nc1nc(=O)[nH]cc1F`, for which the minimum inhibitory concentration (MIC) came to 0.31 µg/mL (≈ 0.968 µM) in data set [1], 0.62 µg/mL (≈ 1.94 µM) in data set [2], 2.5 µg/mL (≈ 7.81 µM) in data set [3] and 10 µg/mL (≈ 31.2 µM) in data set [4].
The matching figures for `CC(C)C[C@H](NC(=O)[C@H](C)NC(=O)CCC(=O)O)C(=O)OCc1ccccc1` (Suc-Ala-Leu-OBn): 160 µg/mL (≈ 408 µM), 80 µg/mL (≈ 204 µM), more than 20 µg/mL and 320 µg/mL (≈ 815 µM).
For `O=C(O)CCC(=O)NCC(=O)NCC(=O)OCc1ccccc1` (Suc-Gly-Gly-OBn), the MIC in data set [1] was 320 µg/mL (≈ 993 µM); in data set [2], 320 µg/mL (≈ 993 µM); in data set [3], more than 20 µg/mL; in data set [4], 320 µg/mL (≈ 993 µM).
With `Nc1nc(=O)[nH]cc1F` [FLUCYTOSINE], the MIC in data set [1] amounted to 0.31 µg/mL (≈ 2.4 µM); in data set [2], 0.31 µg/mL (≈ 2.4 µM); in data set [3] it was 5 µg/mL (≈ 38.7 µM); in data set [4], 5 µg/mL (≈ 38.7 µM).
With `O=c1[nH]cc(F)c(=O)[nH]1` [FLUOROURACIL], the MIC in data set [1] was 1.25 µg/mL (≈ 9.61 µM); in data set [2], 2.5 µg/mL (≈ 19.2 µM); in data set [3] it was more than 20 µg/mL; in data set [4] it was 2.5 µg/mL (≈ 19.2 µM).
As for `O=C(O)CCC(=O)O` [SUCCINIC ACID], the MIC in data set [1] was 640 µg/mL (≈ 5420 µM); in data set [2], 320 µg/mL (≈ 2710 µM); in data set [3] it was more than 20 µg/mL; in data set [4] it was 320 µg/mL (≈ 2710 µM).
